This is a sample that favours compounds with a hit; in the whole collection about 2.5% have one here.
SENP6 block: SENP6 protease inhibition; Q9GZR1; Recombinant SENP6 catalytic domain, aminoluciferin luminescence; inhibition, % at 10 µM; 1.8% of 330,000 active; AID 2599;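 active means inhibition above about 50% at the single tested dose, limit read from the data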
SENP8 block-1: blocks human SENP8 cleavage of Nedd8 substrate | inhibition, % at 20 µM | 0.64% of 360,000 active | recombinant SENP8, Nedd8 substrate fluorescence | Q96LD8; in the data active means inhibition mostly above about 40%, no sharp cut-off; inactive means mostly below about 27%
Target sequence (Q96LD8 whole entry, looked up): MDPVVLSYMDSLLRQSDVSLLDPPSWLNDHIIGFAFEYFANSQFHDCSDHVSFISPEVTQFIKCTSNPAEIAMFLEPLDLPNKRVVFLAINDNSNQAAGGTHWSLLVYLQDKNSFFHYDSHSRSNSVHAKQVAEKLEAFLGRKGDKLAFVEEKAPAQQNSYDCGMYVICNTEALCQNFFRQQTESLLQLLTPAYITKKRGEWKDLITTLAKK
SENP8 block-2: SENP8 protease inhibition. Q96LD8. purified SENP8, Z-RLRGG-aminoluciferin cleavage, luminescence. inhibition, % at 10 µM. 1.2% of 330,000 active. AID 2540; in the data active means inhibition above about 50%
SENP7 block: inhibitors of human SENP7 protease; inhibition, % at 5 µM; Q9BQF6; recombinant SENP7, Z-RLRGG-aminoluciferin luminescence, 40 min; AID 434973; 1.5% of 330,000 active;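 active means inhibition above about 50% at the single test dose, limit read from the data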
SENP1 FRET inh: blocks the human SENP1 SUMO protease catalytic domain. recombinant SENP1 catalytic domain, CyPet-SUMO1-YPet FRET cleavage. inhibition, % at 10 µM. 0.21% of 360,000 active. AID 624204;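 active means inhibition at least 30% at 10 µM, raw YFP signal under a set limit, fluorescence ratio 0.5 to 1.5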
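System: Recombinant human SENP1 catalytic domain, His6-tagged | Incubation: Enzyme reaction for 50 min at room temperature, dark | Medium: Tris pH 8 with BME, BSA, NP40 and catalase | Also added: 25 nM SUMO1 FRET substrate | Compound: 10 µM single point, 0.5% DMSO | Measured by: FRET fluorescence in CFP and YFP emission channels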
SENP8 conf: confirmation of human SENP8 protease inhibitors. inhibition, % at 12.5 µM. Recombinant SENP8, Z-RLRGG-aminoluciferin luminescence, 60 min. shares compounds with SENP7 block. AID 488912. 40% of 6,200 active;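 active means mean inhibition across replicates above about 50%, limit read from the data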
SENP6 confirm: confirmation of human SENP6 protease inhibitors | AID 488915 | recombinant SENP6, Z-RLRGG-aminoluciferin luminescence | 58% of 6,200 active | inhibition, % at 12.5 µM | shares compounds with SENP7 block
SENP7 conf: human SENP7 inhibition, confirmed; shares compounds with SENP7 block; recombinant SENP7, Z-RLRGG-aminoluciferin luminescence, 40 min; inhibition, % at 12.5 µM; 69% of 6,200 active; AID 488917
Casp3 SENP sel: caspase-3 inhibition (SENP selectivity assay). shares compounds with SENP7 block. inhibition, % at 12.5 µM. 60% of 6,200 active. purified caspase-3, Z-DEVD-aminoluciferin luminescence, 60 min;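 active means mean inhibition above about 50%, limit read from the data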
Target sequence (P42574 28-227 limits assumed): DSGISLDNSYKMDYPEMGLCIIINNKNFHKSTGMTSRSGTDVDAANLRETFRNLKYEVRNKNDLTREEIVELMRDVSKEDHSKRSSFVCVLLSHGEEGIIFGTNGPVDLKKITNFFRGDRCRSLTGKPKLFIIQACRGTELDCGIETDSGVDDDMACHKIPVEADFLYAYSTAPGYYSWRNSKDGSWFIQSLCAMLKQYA
SENP luc ctr: luminescence interference (SENP counter-screen); shares compounds with SENP7 block; Pre-incubated SENP8/Z-RLRGG-aminoluciferin, luciferase luminescence interference; inhibition, % at 12.5 µM; 39% of 6,200 active; AID 488919;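 active means mean inhibition above about 50% when retested at one dose, limit read from the data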
Each line names hits and unclear results; the compound was inactive in the other large screens (follow-up assays come after a bar, where shown).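 How the source made its calls, unless noted: active means mean inhibition above about 50% in the one-dose retest (limit read from the data); inactive means the rest.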

O=C(NCCc1ccccc1)c1ccc2c(c1)OCCCO2	SENP6 block 85, SENP8 block-2 78, SENP7 block 83 | SENP8 conf 86 | SENP6 confirm 86 | SENP7 conf 98 | Casp3 SENP sel 93 | SENP luc ctr 85
COc1cc(NC(=O)c2cc3ccccc3o2)c(OC)cc1Cl	none
CN(C)c1ccc(C(=O)/C=C/c2ccc(Br)cc2)cc1	none
CCCCN1C2CCCC1CC(NC(=O)c1ccccc1Cl)C2 (centres undefined)	SENP7 block 83 | SENP8 conf inactive | SENP6 confirm inactive | SENP7 conf inactive | Casp3 SENP sel inactive | SENP luc ctr inactive
CSc1nnc(NC(=O)c2ccc3c(c2)OCO3)s1	SENP6 block 96, SENP8 block-2 90, SENP7 block 97 | SENP8 conf inactive | SENP6 confirm inactive | SENP7 conf 64 | Casp3 SENP sel 51 | SENP luc ctr inactive
O=[N+]([O-])c1nn(-c2ccc3c(c2)OCCO3)n(O)c1=NCc1ccccc1Cl	SENP7 block 63.7 | SENP8 conf inactive | SENP6 confirm inactive | SENP7 conf 64.6 | Casp3 SENP sel inactive | SENP luc ctr inactive
O=C(O)C1=C(C(=O)Nc2ccc(F)c(Cl)c2)CCCC1	none
Fc1ccc2nc(N3CCCC3)sc2c1	SENP7 block 56 | SENP8 conf inactive | SENP6 confirm inactive | SENP7 conf 85 | Casp3 SENP sel 69 | SENP luc ctr inactive
Cc1ccc(C(=O)O)c(C(=O)Nc2nc3ccccc3s2)c1	SENP6 block 69, SENP8 block-2 67 | SENP8 conf 90 | SENP6 confirm 91 | SENP7 conf 100 | Casp3 SENP sel 95 | SENP luc ctr 76
C[C@@H]1COc2cc(N3CC[C@H](O)C3)ccc2S(=O)(=O)N1	none (no result: SENP6 block, SENP8 block-2, SENP7 block)
O=C(NCCc1ccccc1)C(=S)N1CCCCC1	none
CN(Cc1ccccc1)C(=O)c1ccc(NC(=O)Cc2cccc(NC(=O)C3CCCN(C(=O)C4CCC4)C3)c2)cc1 (centres undefined)	none
CCCN1CCN(C(=O)c2oc3c(Cl)cccc3c2C)CC1	none
Oc1ccccc1C1NN=C(c2ccccc2)S1 (centres undefined)	SENP6 block 86, SENP8 block-2 61, SENP7 block 95 | SENP8 conf inactive | SENP6 confirm 79 | SENP7 conf 70 | Casp3 SENP sel 65 | SENP luc ctr inactive
Cc1ccc(CNC(=O)Cc2ccc(Br)cc2)cc1	none
COC(=O)c1ccc(COC(=O)c2cccnc2Cl)cc1	SENP6 block 50.7 | SENP8 conf 50.1 | SENP6 confirm inactive | SENP7 conf 79.3 | Casp3 SENP sel 66.0 | SENP luc ctr 55.7
Cc1ccc(/C=N/Nc2nc3ccccc3[nH]2)s1	SENP6 block 56.1, SENP8 block-2 55.9 | SENP8 conf 68.5 | SENP6 confirm 60.9 | SENP7 conf 84.5 | Casp3 SENP sel inactive | SENP luc ctr 71.3
Cn1c2ccccc2c2nnc(N/N=C/c3ccc(O)cc3)nc21	none
COc1ccc(CONc2ncnc3nonc23)cc1[N+](=O)[O-]	SENP6 block 70.1, SENP8 block-2 55.3 | SENP8 conf inactive | SENP6 confirm 50.2 | SENP7 conf 83.2 | Casp3 SENP sel 70.3 | SENP luc ctr 62.3
O=C(N/N=C/C(Br)=C/c1ccccc1)c1ccccc1[N+](=O)[O-]	none
O=C1C(=C(O)c2ccccc2)C(=O)c2ccccc21	SENP6 block 74, SENP8 block-1 66 | SENP8 conf inactive | SENP6 confirm inactive | SENP7 conf inactive | Casp3 SENP sel inactive | SENP luc ctr inactive
